Compound activity from PubChem BioAssay.
MBD2 inh – inhibitors of MBD2 binding to methylated DNA, primary screen, biochemical, TR-FRET, DNA-binding domain, human. Methyl-CpG-binding domain protein 2 (Homo sapiens), Q9UBB5. inhibition, % at 4.4 µM. hit rate 0.31% among 370,000. MBD2 binding to methylated oligonucleotide; in the data active means inhibition above about 13%
PRMT1 FP inh – PRMT1 methyltransferase inhibitors, primary screen, biochemical, fluorescence polarization; recombinant PRMT1, activity-based probe fluorescence polarization; inhibition, % at 2.79 µM; hit rate 1.3% among 370,000;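 active means inhibition above about 21% made by adding two undisclosed values, limit read from the data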
SIAE primary – human SIAE inhibitors, primary screen, biochemical, fluorescence polarization, FP-Rh probe, 1536-well HTS; hit rate 0.69% among 370,000; inhibition, % at 9.66 µM; Sialate O-acetylesterase (Homo sapiens), Q9HAT2; SIAE FP-Rh probe binding;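 active means inhibition above a cutoff: mean of compounds within the control limits plus 3 SD of those, cut at about 17% in these data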;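 further: 0% = plate median of compound wells and 100% = probe without SIAE protein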
Target sequence (Q9HAT2 whole entry, looked up): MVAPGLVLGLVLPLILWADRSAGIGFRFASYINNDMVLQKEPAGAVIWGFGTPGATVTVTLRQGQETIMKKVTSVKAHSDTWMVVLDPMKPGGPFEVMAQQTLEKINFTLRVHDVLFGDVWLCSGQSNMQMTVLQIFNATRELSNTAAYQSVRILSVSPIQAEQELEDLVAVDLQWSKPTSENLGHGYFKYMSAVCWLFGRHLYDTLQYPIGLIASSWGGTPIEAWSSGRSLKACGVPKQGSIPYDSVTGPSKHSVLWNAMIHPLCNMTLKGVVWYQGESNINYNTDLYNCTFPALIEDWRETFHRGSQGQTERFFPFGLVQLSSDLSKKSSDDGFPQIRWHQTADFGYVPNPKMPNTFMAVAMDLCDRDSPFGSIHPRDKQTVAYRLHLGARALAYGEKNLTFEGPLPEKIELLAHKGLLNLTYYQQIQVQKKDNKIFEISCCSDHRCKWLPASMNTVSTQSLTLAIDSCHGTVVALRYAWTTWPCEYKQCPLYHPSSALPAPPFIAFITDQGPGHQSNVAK
LEDGF integ inh – blockers of LEDGF/p75-dependent integrase strand transfer – biochemical, TR-FRET, high throughput, primary screen; hit rate 0.64% among 370,000; HIV-1 integrase (with human LEDGF/p75); AID 743269, 2014; TR-FRET IN-LEDGF/p75 DNA integration, Eu/Cy5; inhibition, % at 3.7 µM;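 active means inhibition above the screen-wide mean plus 3 SD, cut at about 13% in these data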;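 further: signal is the Cy5 over europium emission ratio at 671 and 618 nm; 0% = plate median of compound wells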
TDP2 inh – human TDP2 enzyme inhibitors, primary screen, biochemical, epi absorbance, recombinant enzyme; Tyrosyl-DNA phosphodiesterase 2 (Homo sapiens), O95551; hit rate 0.34% among 370,000; inhibition, % at 12.8 µM; AID 720702, 2013; T5PNP hydrolysis, p-nitrophenol absorbance 415 nm;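 active means inhibition above the mean of all tested compounds plus 3 SD, set per campaign, cut at about 25% in these data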;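 further: 0% = DMSO with enzyme and 100% = buffer with substrate but no TDP2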
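System – recombinant human TDP2 · Quantity – TDP2 enzyme at 120 nM final · Doses – single concentration, 12.8 µM nominal, with 1% DMSO · Incubation – 2 h at 37 °C · Measured by – epi absorbance of p-nitrophenol freed from T5PNP by hydrolysis · Read-out – % inhibition relative to enzyme-containing and enzyme-free wells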
UHRF1 binding – UHRF1 methylated DNA binding inhibitors, primary screen, counter-screen for MBD2 inhibitor project, biochemical, TR-FRET, human UHRF1, single concentration; E3 ubiquitin-protein ligase UHRF1 (Homo sapiens), Q96T88; UHRF1 binding to methylated oligo; inhibition, % at 4.4 µM; hit rate 0.75% among 370,000; AID 687016, 2013; in the data active means inhibition above about 21%;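 further: UHRF1 SRA domain binding a hemimethylated CpG hairpin DNA probe; 0% = median of test compound wells and 100% = reference inhibitor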
PRMT1 inh conf – PRMT1 methyltransferase inhibitors, confirmation, biochemical, fluorescence polarization, triplicate; shares compounds with PRMT1 FP inh; recombinant His-PRMT1, activity-based probe fluorescence polarization; inhibition, % at 2.79 µM; hit rate 42% among 3,300; AID 687036, 2013;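 active means mean inhibition across replicates above the hit cutoff derived for the earlier primary screen, cut at about 22% in these data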
* = called active by the depositor; . = no result shown. This is a sample that favours compounds with a hit; in the whole collection about 3.3% have one here.

SMILES	MBD2 inh	PRMT1 FP inh	SIAE primary	LEDGF integ inh	TDP2 inh	UHRF1 binding	PRMT1 inh conf
Cc1nnc(N2C(=O)C(O)=C(C(=O)c3ccco3)C2c2cccc3ccccc23)s1 (stereo not given)	6	14	6	-2	5	5	.
Cc1ccc(-n2c(Cc3cccs3)nnc2SCC(=O)Nc2ccccc2-c2ccccc2)cc1	-2	-1	-3	-3	6	-2	.
CC1(C)CC2C1CCC1(O)CC2(C)CCC1N(O)c1ccc(C(=O)NCCO)cn1 (stereo not given)	1	28*	8	-3	-3	2	-2
COc1cccc(-c2cc(C(C)=O)c3n(c2=O)CCC3)c1OC	-3	-3	-6	6	6	-4	.
CN1CCc2nc(SCC(=O)Nc3ccc(OC(F)(F)F)cc3)c(C#N)c(-c3cccs3)c2C1	-2	40*	-9	6	10	8	41*
CCOc1ccc(NS(=O)(=O)c2ccc(N)cc2)cc1	-2	2	-1	-4	-8	0	.
O=C(Cn1nc(C(F)(F)F)cc1C1CC1)Nc1ccccc1F	-2	-2	7	-1	4	4	.
N#Cc1ccc(NC(=O)CSc2nc3[nH]c(=O)cc(O)c3s2)cc1	-5	9	-14	1	11	-1	.
O=C1c2ccccc2NC2(CCCCC2)N1N=C1CCCCC1	-1	0	5	3	3	3	.
Cc1ccc(C2C(C(=O)c3ccco3)=C(O)C(=O)N2c2nnc(C)s2)cc1 (stereo not given)	-1	30*	1	0	0	1	5
COc1cccc(OCC(C)CN2CCC(C(O)(c3ccccc3)c3ccccc3)CC2)c1 (stereo not given)	-4	2	-3	-2	-9	0	.
Cc1cc(C)c2sc(C)[n+](CCCS(=O)(=O)[O-])c2c1	2	51*	-3	-7	-5	0	32*
CCn1c(COc2ccc(C)cc2)nnc1SCC(=O)c1ccc(-c2ccccc2)cc1	3	0	1	4	-2	1	.
O=C(NN1C(=O)C2C3C=CC(O3)C2C1=O)c1cccc(O)c1 (stereo not given)	-6	54*	-3	4	-24	-2	0
Cc1cc(-c2nnc(SCC(=O)Nc3cccc4ccccc34)n2N)n[nH]1	6	6	9	3	-10	1	.
CCC1(O)C(=O)OCc2c1cc1n(c2=O)Cc2cc3cc(O)ccc3nc2-1 (stereo not given)	-7	28*	14	1	10	-1	31*
CCCCOc1ccc(C(=O)n2ccc3ccc(-c4ccc5ccn(Cc6ccc(OC)cc6)c5c4)cc32)cc1	3	4	-5	5	6	1	.
CCOc1ccc(NC(=O)CN(C)C(=O)c2ccccc2OCc2cccc(C)c2)cc1OCC	0	-1	-4	4	0	3	.
COC(=O)c1ccc2nc(-c3ccco3)c(Cc3ccc(C)cc3)n2c1	10	34*	2	1	-2	23*	10
CCN(CC)C(=O)CSc1nc2c(sc(=S)n2-c2ccccc2)c(=O)n1Cc1ccco1	5	25*	-2	5	5	0	21
CCOc1ccc(-n2ccnc(SCC(=O)Nc3ccc(OC)cc3OC)c2=O)cc1	-3	27*	-1	3	5	-3	27*
O=C1NCCCCC1NC1CC(=O)N(c2ccccc2)C1=O (stereo not given)	1	34*	-1	0	-8	1	7
COC(=O)[C@]12CCCCC=C1N(Cc1ccc(OC)cc1)C(=O)[C@@H]2CC(=O)N1CCN(C(=O)C2CC2)CC1	-6	-7	-2	4	-11	1	.
Nc1c(C(=O)NC2CCCC2)sc2nc(-c3cccs3)ccc12	-3	53*	-17	-1	-5	1	4
O=C(N/N=C\c1ccc([N+](=O)[O-])o1)c1cncc(Br)c1	3	34*	13	11	4	2	6
SMILES	MBD2 inh	PRMT1 FP inh	SIAE primary	LEDGF integ inh	TDP2 inh	UHRF1 binding	PRMT1 inh conf
CCCCCCNC(=O)C1CSCCS(=O)(=O)N1Cc1ccccc1 (stereo not given)	1	-4	-2	2	8	-1	.
Cc1ccc(-c2nn(-c3ccccc3)cc2CN(Cc2ccccc2)C(=O)c2ccco2)o1	0	39*	-15	1	8	-3	19
O=C(OCc1cn(Cc2cccc(F)c2F)nn1)N1CCCC1	-7	-5	1	6	-5	-2	.
CCOC(=O)N1CCC(N2C(=O)c3ccccc3C2Nc2ccc3c(c2)OCCO3)CC1 (stereo not given)	-5	-1	7	-2	0	-2	.
O=C(N[C@H](Cc1ccccc1)C(=O)NCc1ccc(OC(F)(F)F)cc1)[C@H]1O[C@@H](n2ccc(=O)[nH]c2=O)[C@H](O)[C@@H]1O	4	1	10	-2	-1	2	.
Nc1ccccc1N=c1ssnc1Cl	-6	69*	4	-3	-2	-4	58*
C#CCNC(=O)C[C@H]1C[C@@]2(C(=O)OC)C(=C[C@H](C3CCCC3)O[C@@H]2C)N(Cc2cccc3ccccc23)C1=O	-2	-4	-3	2	1	-1	.
Cn1nc(CC(=O)NC2CCCCCCCCCCC2)c2ccccc2c1=O	-3	-3	-26	0	-6	-4	.
C[C@H]1CCCN1c1ccc2c(c1)O[C@H]1CCN(C1)S2(=O)=O	4	3	0	-4	8	10	.
CC(=O)C1=C(C)NC(SCC(=O)c2ccc(F)cc2)=C(C#N)C1CC(C)C (stereo not given)	1	28*	0	-2	-3	3	.
Cc1ccc(SC2=C(N(C)C)C(=O)c3ccccc3C2=O)cc1	-13	52*	-1	-6	2	-5	49*
CCCCn1c(N)c(N(CC(C)C)C(=O)c2ccc(COc3ccccc3)o2)c(=O)[nH]c1=O	3	-1	2	0	8	0	.
